Measurements reported in ChEMBL document CHEMBL1157589, “Antifungal 3,5-disubstituted furanones: From 5-acyloxymethyl to 5-alkylidene derivatives” (Bioorg Med Chem, 2010).
Values after ≈ are worked out from the molar mass of the structure shown. Active and inactive are the calls of the source. The calls are words filed in the database; no cut-off is given here.

Experiments:
Candida albicans [1] = assay: Antifungal activity against Candida albicans ATCC 44859 after 48 hrs by microdilution method; format: functional; details: ATCC 44859, 48 h
Outline: (§1)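 Yeasts held on Sabouraud dextrose agar. MIC by NCCLS M27-A broth microdilution in RPMI 1640 with L-glutamine, buffered with 0.165 M MOPS to pH 7.0. Compounds in DMSO (≤2% final), twofold dilutions 500–0.48. Final inoculum 5 × 10³ ± 0.2 cfu mL⁻¹. Incubated at 35 °C; absorbance at 540 nm read at 24 and 48 h. MIC is 80% growth inhibition versus control; run twice in duplicate.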

Candida albicans [2] = assay: Antifungal activity against Candida albicans ATCC 90028 after 24 hrs by microdilution method; format: functional; details: ATCC 90028, 24 h; outline: as §1
Candida albicans [3] = assay: Antifungal activity against Candida albicans ATCC 90028 after 48 hrs by microdilution method; format: functional; details: ATCC 90028, 48 h; outline: as §1
Candida parapsilosis [4] = assay: Antifungal activity against Candida parapsilosis ATCC 22019 after 24 hrs by microdilution method; format: functional; details: Lodderomyces parapsilosis, ATCC 22019, 24 h; outline: as §1
Candida parapsilosis [5] = assay: Antifungal activity against Candida parapsilosis ATCC 22019 after 48 hrs by microdilution method; format: functional; details: Lodderomyces parapsilosis, ATCC 22019, 48 h; outline: as §1
Pichia kudriavzevii [6] = assay: Antifungal activity against Candida krusei ATCC 6258 after 24 hrs by microdilution method; format: functional; details: ATCC 6258, 24 h; outline: as §1
Pichia kudriavzevii [7] = assay: Antifungal activity against Candida krusei ATCC 6258 after 48 hrs by microdilution method; format: functional; details: ATCC 6258, 48 h; outline: as §1
Pichia kudriavzevii [8] = assay: Antifungal activity against Candida krusei E28 after 24 hrs by microdilution method; format: functional; details: E28, 24 h; outline: as §1
Pichia kudriavzevii [9] = assay: Antifungal activity against Candida krusei E28 after 48 hrs by microdilution method; format: functional; details: E28, 48 h; outline: as §1
Candida tropicalis [10] = assay: Antifungal activity against Candida tropicalis 156 after 24 hrs by microdilution method; format: functional; details: Candida tropicalis, 156, 24 h; outline: as §1
Candida tropicalis [11] = assay: Antifungal activity against Candida tropicalis 156 after 48 hrs by microdilution method; format: functional; details: Candida tropicalis, 156, 48 h; outline: as §1
Nakaseomyces glabratus [12] = assay: Antifungal activity against Candida glabrata 20/I after 24 hrs by microdilution method; format: functional; outline: as §1
Nakaseomyces glabratus [13] = assay: Antifungal activity against Candida glabrata 20/I after 48 hrs by microdilution method; format: functional; outline: as §1
Clavispora lusitaniae [14] = assay: Antifungal activity against Candida lusitaniae 2446/I after 24 hrs by microdilution method; format: functional; outline: as §1
Clavispora lusitaniae [15] = assay: Antifungal activity against Candida lusitaniae 2446/I after 48 hrs by microdilution method; format: functional; outline: as §1
Trichosporon beigelii [16] = assay: Antifungal activity against Trichosporon beigelii 1188 after 24 hrs by microdilution method; format: functional; details: Trichosporon beigelii, 1188, 24 h; outline: as §1
Trichosporon beigelii [17] = assay: Antifungal activity against Trichosporon beigelii 1188 after 48 hrs by microdilution method; format: functional; details: Trichosporon beigelii, 1188, 48 h; outline: as §1
Aspergillus fumigatus [18] = assay: Antifungal activity against Aspergillus fumigatus 231 after 24 hrs by microdilution method; format: functional; details: Aspergillus fumigatus, 231, 24 h
Outline: (§2)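 Filamentous strains held on Sabouraud dextrose agar. NCCLS M27-A broth microdilution in RPMI 1640 with L-glutamine and 0.165 M MOPS, pH 7.0. DMSO diluent ≤2% final; twofold dilutions 500–0.48. Inoculum 5 × 10³ ± 0.2 cfu mL⁻¹ final.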

Aspergillus fumigatus [19] = assay: Antifungal activity against Aspergillus fumigatus 231 after 48 hrs by microdilution method; format: functional; details: Aspergillus fumigatus, 231, 48 h; outline: as §2
Lichtheimia corymbifera [20] = assay: Antifungal activity against Absidia corymbifera 272 after 24 hrs by microdilution method; format: functional; details: Lichtheimia corymbifera, 272, 24 h; outline: as §2
Lichtheimia corymbifera [21] = assay: Antifungal activity against Absidia corymbifera 272 after 48 hrs by microdilution method; format: functional; details: Lichtheimia corymbifera, 272, 48 h; outline: as §2
[22] = test system: Trichophyton mentagrophytes; assay: Antifungal activity against Trichophyton mentagrophytes 445 after 72 hrs by microdilution method; format: functional; details: Trichophyton mentagrophytes, 445, 72 h
Outline: (§3)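 Dermatophyte held on Sabouraud dextrose agar. M27-A microdilution in MOPS-buffered (0.165 M, pH 7.0) RPMI 1640 with L-glutamine. DMSO ≤2% final; twofold dilutions 500–0.48. Inoculum 5 × 10³ ± 0.2 cfu mL⁻¹ final. Incubated at 35 °C; MIC read visually at 72 and 120 h as 80% inhibition of control growth; determined twice in duplicate.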

[23] = test system: Trichophyton mentagrophytes; assay: Antifungal activity against Trichophyton mentagrophytes 445 after 120 hrs by microdilution method; format: functional; details: Trichophyton mentagrophytes, 445, 120 h; outline: as §3
[24] = Chemical stability in tetrahydrofuran solution at 4.7 mg after 24 hrs in room temperature by HPLC analysis; format: physicochemical
[25] = Chemical stability in DMSO solution at 4.7 mg after 24 hrs in room temperature by HPLC analysis; format: physicochemical
Candida albicans [26] = assay: Antifungal activity against Candida albicans ATCC 44859 after 24 hrs by microdilution method; format: functional; details: ATCC 44859, 24 h; outline: as §1
L1210 = assay: Cytostatic activity against mouse L1210 cells after 72 hrs by XTT assay; format: functional, cell-based; details: Mus musculus, L1210, 72 h; read-out: IC50
Outline: (§4)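 Leukemia cells (L1210 ATCC CCL 219, CCRF-CEM ATCC CCL 119, HL-60 ATCC CCL 240) grown in 24-well plates in RPMI 1640 with fetal calf serum. Growth assessed 72 h after drug addition. Viability measured by XTT spectrophotometric assay; potency given as IC50.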

HL-60 = assay: Cytostatic activity against human HL60 cells after 72 hrs by XTT assay; format: functional, cell-based; details: Homo sapiens, HL-60, 72 h; read-out: IC50; outline: as §4
CCRF-CEM [27] = assay: Cytostatic activity against human CCRF-CEM cells after 72 hrs by XTT assay; format: functional, cell-based; details: Homo sapiens, CCRF-CEM, 72 h; read-out: IC50; outline: as §4
CCRF-CEM [28] = assay: Cell cycle arrest in human CCRF-CEM cells assessed as increase in accumulation at G1 phase at 2.5 umol/L after 72 hrs by FACS analysis; format: functional, cell-based
Outline: (§5)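 CCRF-CEM cells cultured with compound at 2.5 µmol/L. At the 72 h growth endpoint, cells ethanol-fixed and stained with propidium iodide in RNase A-containing buffer. Cell-cycle distribution analysed by flow cytometry against untreated control cells.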

CCRF-CEM [29] = assay: Cell cycle arrest in human CCRF-CEM cells assessed as increase in accumulation at S phase at 2.5 umol/L after 72 hrs by FACS analysis; format: functional, cell-based; outline: as §5
CCRF-CEM [30] = assay: Cell cycle arrest in human CCRF-CEM cells assessed as decrease in accumulation at G2/M phase at 2.5 umol/L after 72 hrs by FACS analysis; format: functional, cell-based; outline: as §5
CCRF-CEM [31] = assay: Induction of apoptosis in human CCRF-CEM cells assessed as necrotic cells at 2.5 umol/L after 72 hrs by annexin-V FITC staining-based flow cytometry; format: functional
Outline: (§6)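 CCRF-CEM cells grown with compound at 2.5 µmol/L alongside untreated controls. Apoptotic and necrotic populations detected by flow cytometry using an Annexin V-FITC apoptosis kit, following the manufacturer's protocol.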

CCRF-CEM [32] = assay: Induction of apoptosis in human CCRF-CEM cells assessed as loss of cellular plasma membrane integrity at 2.5 umol/L after 72 hrs by annexin-V FITC staining-based flow cytometry; format: functional, cell-based; outline: as §6
CCRF-CEM [33] = assay: Induction of apoptosis in human CCRF-CEM cells assessed as loss of cellular […] membrane integrity at 2.5 umol/L after 72 hrs by annexin-V FITC staining-based flow cytometry; format: functional, cell-based; outline: as §6
HeLa S3 [34] = assay: Cytostatic activity against human HeLaS3 cells after 48 hrs by XTT assay; details: Homo sapiens, HeLa S3, 48 h; read-out: IC50
HeLa S3 [35] = assay: Cytostatic activity against human HeLaS3 cells after 72 hrs by XTT assay; format: functional, cell-based

Structure (SMILES) | MIC80 (Candida albicans [1]) [µM] | MIC80 (Candida albicans [2]) [µM] | MIC80 (Candida albicans [3]) [µM] | MIC80 (Candida parapsilosis [4]) [µM] | MIC80 (Candida parapsilosis [5]) [µM] | MIC80 (Pichia kudriavzevii [6]) [µM] | MIC80 (Pichia kudriavzevii [7]) [µM] | MIC80 (Pichia kudriavzevii [8]) [µM] | MIC80 (Pichia kudriavzevii [9]) [µM] | MIC80 (Candida tropicalis [10]) [µM] | MIC80 (Candida tropicalis [11]) [µM] | MIC80 (Nakaseomyces glabratus [12]) [µM] | MIC80 (Nakaseomyces glabratus [13]) [µM] | MIC80 (Clavispora lusitaniae [14]) [µM] | MIC80 (Clavispora lusitaniae [15]) [µM] | MIC80 (Trichosporon beigelii [16]) [µM] | MIC80 (Trichosporon beigelii [17]) [µM] | MIC80 (Aspergillus fumigatus [18]) [µM] | MIC80 (Aspergillus fumigatus [19]) [µM] | MIC80 (Lichtheimia corymbifera [20]) [µM] | also measured
CC(=O)OCC1C=C(c2ccc(Br)cc2)C(=O)O1 (configuration not stated) | 1.95 (≈ 0.607 µg/mL) | 3.9 (≈ 1.21 µg/mL) | 3.9 (≈ 1.21 µg/mL) | 3.9 (≈ 1.21 µg/mL) | 15.6 (≈ 4.86 µg/mL) | 3.9 (≈ 1.21 µg/mL) | 7.81 (≈ 2.43 µg/mL) | 7.81 (≈ 2.43 µg/mL) | 7.81 (≈ 2.43 µg/mL) | 7.81 (≈ 2.43 µg/mL) | 7.81 (≈ 2.43 µg/mL) | 1.95 (≈ 0.607 µg/mL) | 1.95 (≈ 0.607 µg/mL) | 3.9 (≈ 1.21 µg/mL) | 7.81 (≈ 2.43 µg/mL) | 7.81 (≈ 2.43 µg/mL) | 7.81 (≈ 2.43 µg/mL) | 0.98 (≈ 0.305 µg/mL) | 3.91 (≈ 1.22 µg/mL) | 7.81 (≈ 2.43 µg/mL) | MIC80 (Lichtheimia corymbifera [21]): 15.6 µM (≈ 4.86 µg/mL); MIC80 [22]: 1.95 µM (≈ 0.607 µg/mL); MIC80 [23]: 3.9 µM (≈ 1.21 µg/mL); Stability [24]: Stable; Stability [25]: < 3 h; MIC80 (Candida albicans [26]): 0.49 µM (≈ 0.152 µg/mL)
C=C1C=C(c2ccc(Br)cc2)C(=O)O1 | 1.95 (≈ 0.49 µg/mL) | 3.9 (≈ 0.979 µg/mL) | 7.81 (≈ 1.96 µg/mL) | 7.81 (≈ 1.96 µg/mL) | 15.6 (≈ 3.92 µg/mL) | 7.81 (≈ 1.96 µg/mL) | 7.81 (≈ 1.96 µg/mL) | 7.81 (≈ 1.96 µg/mL) | 7.81 (≈ 1.96 µg/mL) | 7.81 (≈ 1.96 µg/mL) | 15.6 (≈ 3.92 µg/mL) | 1.95 (≈ 0.49 µg/mL) | 1.95 (≈ 0.49 µg/mL) | 7.81 (≈ 1.96 µg/mL) | 15.6 (≈ 3.92 µg/mL) | 3.9 (≈ 0.979 µg/mL) | 15.6 (≈ 3.92 µg/mL) | 1.95 (≈ 0.49 µg/mL) | 7.81 (≈ 1.96 µg/mL) | 31.2 (≈ 7.85 µg/mL) | MIC80 (Lichtheimia corymbifera [21]): 125 µM (≈ 31.4 µg/mL); MIC80 [22]: 1.95 µM (≈ 0.49 µg/mL); MIC80 [23]: 3.9 µM (≈ 0.979 µg/mL); IC50 (L1210): 21 µM; IC50 (HL-60): 18 µM; IC50 (CCRF-CEM [27]): 2520 nM; Activity (CCRF-CEM [28]): Active; Activity (CCRF-CEM [29]): Active; Activity (CCRF-CEM [30]): Active; Activity (CCRF-CEM [31]): > 80%; Activity (CCRF-CEM [32]): Active; Activity (CCRF-CEM [33]): Active; MIC80 (Candida albicans [26]): 0.49 µM (≈ 0.123 µg/mL); IC50 (HeLa S3 [34]): 2090 nM
COCC1C=C(c2ccc(Br)cc2)C(=O)O1 (configuration not stated) | 31.2 (≈ 8.85 µg/mL) | 31.2 (≈ 8.85 µg/mL) | 31.2 (≈ 8.85 µg/mL) | 125 (≈ 35.4 µg/mL) | 250 (≈ 70.8 µg/mL) | 250 (≈ 70.8 µg/mL) | 250 (≈ 70.8 µg/mL) | 250 (≈ 70.8 µg/mL) | 500 (≈ 142 µg/mL) | 62.5 (≈ 17.7 µg/mL) | 62.5 (≈ 17.7 µg/mL) | 125 (≈ 35.4 µg/mL) | 125 (≈ 35.4 µg/mL) | 62.5 (≈ 17.7 µg/mL) | 125 (≈ 35.4 µg/mL) | 62.5 (≈ 17.7 µg/mL) | 125 (≈ 35.4 µg/mL) | 31.2 (≈ 8.85 µg/mL) | 62.5 (≈ 17.7 µg/mL) | 125 (≈ 35.4 µg/mL) | MIC80 (Lichtheimia corymbifera [21]): 250 µM (≈ 70.8 µg/mL); MIC80 [22]: 31.2 µM (≈ 8.85 µg/mL); MIC80 [23]: 31.2 µM (≈ 8.85 µg/mL); IC50 (HL-60): 16 µM; IC50 (HeLa S3 [35]): Not Active; IC50 (CCRF-CEM [27]): 2210 nM; MIC80 (Candida albicans [26]): 15.6 µM (≈ 4.42 µg/mL)
